Drawing on ChEMBL document CHEMBL1949637, “Anticancer effects of the metabolic products of the resveratrol analogue, DMU-212: structural requirements for potency” (Eur J Med Chem, 2011), this text covers Activity and IC50 for 5 compounds.

pIC50: −log10 of the molar value. The source made the active and inactive calls. The rule behind the calls is not given here.

What all share (type): functional, cell-based
In test [1] the test system is HepG2. Put plainly: Cytotoxicity against human HepG2 cells up to 20 uM after 96 hrs by MTT assay. (In general: Tetrazolium dyes change colour on reduction, which living cells bring about.)
Test [2] relates to MCF7. Put plainly: Cytotoxicity against human MCF7 cells up to 20 uM after 96 hrs by MTT assay.
Test [3] concerns MCF7. As to the kind of experiment: Cell cycle arrest in human MCF7 cells assessed as accumulation at G1 phase at 10 uM after 24 hrs using propidium iodide staining by flow cytometry. An outline of the steps: (§1)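 Cells cultured in T75 flasks, serum-starved 24 h, then exposed to 10 μM for 24 h. Trypsinised, washed in PBS and fixed in 70% ethanol for at least 2 h. Stained with propidium iodide 50 μg/mL containing RNase A 100 μg/mL. DNA content read by flow cytometry on at least 10,000 events. Percentage of cells in each phase recorded.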
(A flow cytometer gives signals particle by particle.)

Test [4] concerns MCF7. As to the kind of experiment: Antimitotic activity in human MCF7 cells assessed as decrease in localization of beta-tubulin expression around cell nucleus at 30 uM after 24 hrs by immunofluorescence staining. The method, boiled down:
(§2)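 MCF-7 cells seeded on coverslips in 24-well plates, 8 × 10⁴ cells/well, exposed to 10 or 30 μM for 24 or 48 h. Fixed, permeabilised, then stained 1 h at room temperature with anti-β-tubulin (1:200 in PBS/1% FBS). Secondary was AlexaFluor-conjugated anti-mouse IgG (1:500), 1 h in the dark. Read by fluorescence microscopy.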

For test [5], the system named is HepG2. Put plainly: Cell cycle arrest in human HepG2 cells assessed as accumulation at G2/M phase at 10 uM after 24 hrs using propidium iodide staining by flow cytometry. An outline of the steps:
as §1

The test system of test [6] is HeLa. As to the kind of experiment: Cell cycle arrest in human HeLa cells assessed as accumulation at G2/M phase at 10 uM after 24 hrs using propidium iodide staining by flow cytometry. The method, boiled down: as §1
The test system of test [7] is MCF7. Put plainly: Induction of apoptosis in human MCF7 cells assessed as nuclear fragmentation at 10 uM after 24 hrs using DAPI staining by immunofluorescence method. An outline of the steps:
(§3)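 MCF-7 cells grown on coverslips (8 × 10⁴ cells/well) and treated 24 h at 10 or 30 μM. Fixed, permeabilised and processed as for β-tubulin immunostaining. DAPI working solution applied at 1:100 for 5 min. Fragmented nuclei scored by fluorescence microscopy.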

The test system of test [8] is HeLa. As to the kind of experiment: Cytotoxicity against human HeLa cells after 96 hrs by MTT assay. The method, boiled down: (§4)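 Cells plated in 96-well plates and allowed 24 h growth. Medium was replaced with serial dilutions, 0.079–20 μM, for 96 h. Viability read spectrophotometrically by MTT reduction. IC₅₀ values taken from at least 3 experiments. MCF-7 cells were kept in RPMI-1640 and HepG2/HeLa in DMEM, each with 10% heat-inactivated FCS.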

The subject of test [9] is HepG2. Put plainly: Cell cycle arrest in human HepG2 cells assessed as accumulation at S phase at 10 uM after 24 hrs using propidium iodide staining by flow cytometry. The method, boiled down:
as §1

Test [10] relates to MCF7. Put plainly: Cytotoxicity against human MCF7 cells after 96 hrs by MTT assay. The following applies: MCF7, 96 h. The method, boiled down: as §4
Test [11] relates to HepG2. As to the kind of experiment: Cytotoxicity against human HepG2 cells after 96 hrs by MTT assay. The following applies: HepG2, 96 h. An outline of the steps:
as §4

In test [12] the test system is MCF7. As to the kind of experiment: Cell cycle arrest in human MCF7 cells assessed as accumulation at G2/M phase at 10 uM after 24 hrs using propidium iodide staining by flow cytometry. An outline of the steps:
as §1

Test [13] concerns MCF7. Put plainly: Downregulation of cyclin D1 expression in human MCF7 cells after 24 hrs by Western blot analysis. An outline of the steps:
(§5)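 MCF-7 or HepG2 cells seeded at 3 × 10⁵ cells/mL in 6-well plates and treated 24 h at 37 °C with 0, 30, 40 or 50 μM. Lysed in buffer with protease inhibitors and 1 mM DTT, then sonicated. Lysates run on SDS-PAGE (10% resolving gel), wet-blotted to PVDF and probed overnight at 4 °C. Antibodies were anti-β-tubulin 1:400, p53 1:200, cyclin D1 1:200; β-actin 1:400 served as loading reference. Detection by ECL.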
(Immunoblotting shows a protein as a band on a membrane.)

Test [14] relates to HepG2. Put plainly: Upregulation of p53 protein expression in human HepG2 cells after 24 hrs by Western blot analysis. The method, boiled down: as §5
The test system of test [15] is MCF7. Put plainly: Cell cycle arrest in human MCF7 cells assessed as accumulation at S phase at 10 uM after 24 hrs using propidium iodide staining by flow cytometry. An outline of the steps:
as §1

Test [16] relates to HepG2. Put plainly: Downregulation of beta-tubulin expression in human HepG2 cells at >30 uM after 24 hrs by Western blot analysis. The method, boiled down: as §5
For test [17], the system named is MCF7. As to the kind of experiment: Induction of apoptosis in human MCF7 cells assessed as nuclear fragmentation at 30 uM after 24 hrs using DAPI staining by immunofluorescence method. An outline of the steps: as §3
For test [18], the system named is HepG2. As to the kind of experiment: Cell cycle arrest in human HepG2 cells assessed as accumulation at G1 phase at 10 uM after 24 hrs using propidium iodide staining by flow cytometry. The method, boiled down:
as §1

Test [19] concerns MCF7. Put plainly: Upregulation of p53 protein expression in human MCF7 cells after 24 hrs by Western blot analysis. An outline of the steps: as §5
Test [20] relates to MCF7. As to the kind of experiment: Antimitotic activity in human MCF7 cells assessed as effect on beta-tubulin distribution at 10 uM after 24 hrs by immunofluorescence staining. The method, boiled down: as §2
Test [21] has as its system HepG2. Put plainly: Downregulation of cyclin D1 expression in human HepG2 cells after 24 hrs by Western blot analysis. The method, boiled down:
as §5

Test [22] deals with MCF7. Put plainly: Downregulation of beta-tubulin expression in human MCF7 cells at >30 uM after 24 hrs by Western blot analysis. The method, boiled down: as §5
The subject of test [23] is MCF7. Put plainly: Antimitotic activity in human MCF7 cells assessed as decrease in localization of beta-tubulin expression around cell nucleus at 30 uM after 48 hrs by immunofluorescence staining. An outline of the steps: as §2
Test [24] deals with MCF7. Put plainly: Induction of apoptosis in human MCF7 cells assessed as down-regulation of Bcl-xL mRNA level after 24 hrs by RT-PCR analysis.
Test [25] relates to HepG2. As to the kind of experiment: Induction of apoptosis in human HepG2 cells assessed as increase of ratio of Bax to Bcl-xL mRNA level at 20 to 40 uM after 24 hrs by RT-PCR analysis.
The test system of test [26] is MCF7. Put plainly: Induction of apoptosis in human MCF7 cells assessed as increase of ratio of Bax to Bcl-xL mRNA level at 30 to 40 uM after 24 hrs by RT-PCR analysis.
Test [27] concerns HepG2. As to the kind of experiment: Induction of apoptosis in human HepG2 cells assessed as upregulation of Bax mRNA level after 24 hrs by RT-PCR analysis.
The test system of test [28] is MCF7. Put plainly: Induction of apoptosis in human MCF7 cells assessed as upregulation of Bax mRNA level after 24 hrs by RT-PCR analysis.
For test [29], the system named is HepG2. As to the kind of experiment: Induction of apoptosis in human HepG2 cells assessed as effect on Bcl-xL mRNA level after 24 hrs by RT-PCR analysis.

`COc1cc(/C=C/c2ccc(O)cc2)cc(OC)c1OC`: the outcome in test [1] and in test [2] was inactive.

`COc1ccc(/C=C/c2cc(OC)c(OC)c(OC)c2)cc1`: the outcome in test [3], in test [4], in test [5], in [6], in test [8] and in test [9] was Active. The outcome in [12], in test [15], in test [16], in [17], in [18] and in test [22] was Active. The result in [23] was Active. Moreover, the outcome in [7] and in test [20] was inactive. The pIC50 in test [10] and in test [11] was 6.52 throughout. The Activity entry in test [13], in test [14], in test [19] and in test [21] was “Dose-dependent effect” in each case.

Turning to `COc1ccc(/C=C/c2cc(OC)c(O)c(OC)c2)cc1`, the outcome in [1] and in test [2] was inactive.

Consider `COc1ccc(/C=C/c2cc(OC)c(OC)c(OC)c2)cc1O`, for which the result in [24], in test [3], in [4], in test [5], in test [6] and in test [25] was Active. In addition, the result in test [26], in test [8], in test [1], in test [9], in [12] and in [15] was Active. For the same compound, the result in test [16], in [17], in test [2], in [18], in test [22] and in test [23] was Active. Moreover, the outcome in test [7], in test [20] and in test [29] was inactive. The Activity result in test [13], in test [14], in [27], in test [28], in [19] and in test [21] was “Dose-dependent effect” each time.

Turning to `COc1ccc(/C=C/c2cc(O)c(OC)c(OC)c2)cc1`, the result in [1] and in test [2] was inactive.

The term pIC50 denotes the negative decadic logarithm of the IC50, by convention in mol/L.
